Results taken from ChEMBL document CHEMBL1126740, “(S)- and (R)-8-(di-n-propylamino)-6,7,8,9-tetrahydro-3H-benz[e]indole-1-carbaldehyde: a new class of orally active 5-HT1A-receptor agonists” (J Med Chem, 1993).
The source made the active and inactive calls. The calls are words filed in the database; no cut-off is given here.

What was measured:
[1] = Area under curve at 1 uM/dg administered intravenously; assay type: ADME; settings: iv
Procedure, shortened: (§1)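 Male Sprague-Dawley rats (300 g) carrying arterial catheters, used 24 h after surgery; animals dosed orally were starved 18 h beforehand. Blood was sampled at intervals up to 12 h after dosing. Drug levels were measured by HPLC with fluorescence detection (ex 285, em 365) or by GC/MS, calibrated against spiked blank blood. AUC was taken from concentration-time curves; n = 4–6.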

[2] = system: Rattus norvegicus; test: In vivo evaluation for DOPA accumulation in the hemispheres in male rats at highest test dose of 45 uM/Kg; inactive; assay type: functional, organism-based
Procedure, shortened: (§2)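 Male Sprague-Dawley rats were pretreated with reserpine 5 mg/kg sc 18 h before dosing. DOPA and 5-HTP in limbic system, striatum and hemispheres were measured by HPLC with electrochemical detection. Dose-response curves used 4–6 dose levels (n = 4) for each region; ED50 was estimated graphically. Partial responses are given as the maximal % reduction at the highest dose tested.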

[3] = Time taken to reach the maximum concentration of compound at 1 uM/dg administered intravenously; assay type: ADME, organism-based; settings: in vivo, iv
Procedure, shortened: (§3)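 Male Sprague-Dawley rats (300 g) with arterial catheters, used 24 h after surgery; rats dosed orally were starved 18 h. Drug was given po or iv. Blood (100–250 μL) was sampled at intervals up to 12 h and assayed by HPLC-fluorescence (ex 285, em 365) or GC/MS against spiked blank-blood standard curves. Cmax and tmax were taken from concentration–time curves; n = 4–6.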

[4] = system: Rattus norvegicus; test: In vivo evaluation for 5-HTP accumulation in the limbic system in male rats (sc); assay type: functional; procedure, shortened: as §2
[5] = system: Rattus norvegicus; test: Maximal reduction in percent (Partial response) of DOPA accumulation rat limbic system at highest test dose of 61 uM/Kg (po); assay type: functional
[6] = system: Rattus norvegicus; test: In vivo evaluation for DOPA accumulation in the limbic system in male rats at highest test dose of 45 uM/Kg; inactive; assay type: functional, organism-based; procedure, shortened: as §2
[7] = Maximum concentration of the drug at 1 umol/dg administered intravenously; assay type: ADME, organism-based; parameters: route intravenous; settings: in vivo, iv
Procedure, shortened: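 Male Sprague-Dawley rats (300 g) with arterial catheters were dosed 24 h after surgery; orally dosed rats were starved 18 h beforehand. Blood was sampled at intervals up to 12 h and analysed by HPLC with fluorescence detection (ex 285, em 365) or by GC/MS. Cmax is in pmol/mL and tmax in min, mean ± SEM, n = 4–6.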

[8] = system: Rattus norvegicus; test: In vivo evaluation for 5-HTP accumulation in the hemispheres in male rats (sc); assay type: functional; procedure, shortened: as §2
[9] = system: Rattus norvegicus; test: In vivo evaluation for 5-HTP accumulation in the corpus striatum in male rats.(sc); assay type: functional
Procedure, shortened: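 Male Sprague-Dawley rats (200–300 g), reserpine-pretreated (5 mg/kg sc, 18 h before). Test drug was given sc in 4–6 doses (n = 4 per dose), with separate curves per brain area. 5-HTP in corpus striatum was measured by HPLC with electrochemical detection. ED50 was read from the dose–response curve.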

[10] = system: Rattus norvegicus; test: In vivo evaluation for 5-HTP accumulation in the hemispheres in male rats (po); assay type: functional; procedure, shortened: as §2
[11] = system: Rattus norvegicus; test: Maximal reduction in percent (Partial response) of DOPA accumulation rat hemispheres at highest test dose of 61 uM/Kg (po); Inactive; assay type: functional, organism-based; procedure, shortened: as §2
[12] = molecular target: D(2) dopamine receptor (Rattus norvegicus, UniProt P61169); test: Displacement of [3H]spiperone from dopamine receptor D2
Procedure, shortened: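 Rat striatal membranes in 50 mM potassium phosphate buffer (3 mg original tissue) incubated with 0.5 nM [3H]spiperone for 10 min at 37 °C. Nonspecific binding was defined with 10 μM 6,7-ADTN. Ki was calculated by Cheng–Prusoff; triplicates, 3–7 experiments.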

[13] = species on record: Rattus norvegicus; test: Compound was tested for 5-HT behavioral response in reserpine pretreated rats; +5HT syndrome; assay type: functional, organism-based
Procedure, shortened: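 Male Sprague-Dawley rats (200–300 g) were given reserpine 5 mg/kg sc 18 h before testing, then the test drug sc in the neck (n = 4). Motor activity was recorded by photocells for 30 min, with gross behaviour observed throughout. 5-HT syndrome: flat body posture, extended limbs, reciprocal forepaw treading. DA response: locomotion and stereotypies.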

[14] = Area under curve at 20 uM/dg administered perorally; assay type: ADME; settings: po; procedure, shortened: as §1
[15] = Half life of compound at 1 uM/dg administered intravenously; assay type: ADME, organism-based; settings: in vivo, iv; procedure, shortened: as §1
[16] = Bioavailability in rat; assay type: ADME, organism-based; settings: in vivo
Procedure, shortened: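 Blood was drawn at intervals up to 12 h and assayed by HPLC-fluorescence or GC/MS against spiked blank-blood standards. F is the ratio of oral to intravenous areas under the blood concentration-time curves; n = 4–6.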

[17] = system: Rattus norvegicus; test: In vivo evaluation for 5-HTP accumulation in the corpus striatum in male rats (po); assay type: functional; procedure, shortened: as §2
[18] = system: Rattus norvegicus; test: Maximal reduction in percent (Partial response) of DOPA accumulation rat corpus striatum at highest test dose of 61 uM/Kg (po); assay type: functional; procedure, shortened: as §2
[19] = system: Rattus norvegicus; test: In vivo evaluation for 5-HTP accumulation in the limbic system in male rats (po); assay type: functional; procedure, shortened: as §2
[20] = Maximum concentration of the drug at 20 umol/dg administered perorally; assay type: ADME, organism-based; parameters: route oral; settings: in vivo, po; procedure, shortened: as §3
[21] = system: Rattus norvegicus; test: In vivo evaluation for DOPA accumulation in the corpus striatum in male rats at highest test dose of 45 uM/Kg; inactive; assay type: functional, organism-based; procedure, shortened: as §2

Chain of D(2) dopamine receptor (P61169 whole entry): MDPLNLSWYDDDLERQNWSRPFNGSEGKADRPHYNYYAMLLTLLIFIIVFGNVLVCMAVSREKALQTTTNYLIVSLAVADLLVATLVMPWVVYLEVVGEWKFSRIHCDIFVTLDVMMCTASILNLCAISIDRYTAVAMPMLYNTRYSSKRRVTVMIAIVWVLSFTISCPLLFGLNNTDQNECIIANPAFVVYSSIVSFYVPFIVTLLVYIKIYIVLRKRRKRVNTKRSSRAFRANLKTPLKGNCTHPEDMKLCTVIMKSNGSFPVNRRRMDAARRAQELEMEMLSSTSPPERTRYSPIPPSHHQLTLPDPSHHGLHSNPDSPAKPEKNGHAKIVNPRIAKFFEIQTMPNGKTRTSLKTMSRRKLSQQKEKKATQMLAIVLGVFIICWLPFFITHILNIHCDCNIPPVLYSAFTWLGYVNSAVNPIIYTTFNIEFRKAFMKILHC

In the case of `CCCN(CCC)C1CCc2cccc(O)c2C1` (racemic) [8-OH-DPAT], the AUC [1] is reported as 213 pM/h/g, the ED50 [2] is reported as “inactive” and the Tmax at 1 µM [3] is reported as 3 min. For the same compound, the ED50 [4] was 0.052 µmol/kg, the Reduction [5] was 35% and the ED50 [6] was “inactive”. It also gave a Cmax [7] of 344 pM ml-1, an ED50 [8] of 0.063 µmol/kg and an ED50 [9] of 0.052 µmol/kg. For the same compound, the ED50 [10] was 7.9 µmol/kg, the Reduction [11] was “inactive” and the Ki [12] was 1.36 µM. The Behavioral response [13] was “Active”, the AUC [14] was 104 pM/h/g and the half-life [15] was 72 min. For the same compound, the bioavailability [16] was 2.4%, the ED50 [17] was 7.9 µmol/kg and the Reduction [18] was 43%. The ED50 [19] was 3 µmol/kg, the Cmax [20] was 63 pM ml-1 and the ED50 [21] was “inactive”.
